By IC50 is commonly meant the midpoint of a concentration-inhibition curve.

Data set [1] deals with MDA-MB-231. The data set can be described thus: Antitumor activity against human MDA-MB-231 cells xenografted in BALB/c nu mouse assessed as tumor growth inhibition at 5 mg/kg, ip administered thrice per week for 38 days by caliper method relative to control. In kind it is functional. The following applies: MDA-MB-231, ip, 912 h, time 38 day, read-out: TGI. In a few lines:
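Female BALB/c-nu mice (5–6 wk) given 1 × 10⁷ luciferase-expressing MDA-MB-231 cells in 50:50 DMEM/Matrigel into the fourth fat pad; randomized after 10 days (six per group). Dosed ip in EtOH/Cremophor/saline (5:5:90) three times weekly for 38 days. Tumor L, W, H measured by caliper, volume = LWH/2; body weight weekly; tumors excised and weighed at termination.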

For data set [2], the target named is Histone-lysine N-methyltransferase, H3 lysine-79 specific (Homo sapiens) (UniProt Q8TEK3). The data set can be described thus: Inhibition of human N-terminal GST-tagged DOT1L (2 to 416 residues) expressed in Escherichia coli at 200 nM using DOT1L substrate measured after 2 hrs in presence of SAM by ELISA. The method in brief:
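Cell-free DOT1L enzyme activity assay using 500 ng DOT1L per well. Compound was incubated 2 h before read-out. EPZ-5676 (100 nM) was the positive control. Mean ± SD (n = 3), representative of three separate experiments.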
Background: ELISA stands for enzyme-linked immunosorbent assay.

Data set [3] deals with MDA-MB-231. The data set can be described thus: Antimetastatic activity against human MDA-MB-231 cells xenografted in BALB/c nu mouse assessed as reduction in luciferase signal in lung tissue at 5 to 15 mg/kg, ip administered thrice per week for 38 days measured 1 week post last dose by luciferase based imaging analysis. The following applies: dose 5-15 mg/kg, time 45.0 day. Type of data set: functional, organism-based. The method in brief: (§1)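 Orthotopic luciferase-expressing MDA-MB-231 model in female BALB/c-nu mice, ip dosing in EtOH/Cremophor/saline (5:5:90) three times weekly for 38 days. One week later anesthetized mice imaged by IVIS 15 min after D-luciferin (150 mg/kg in PBS); lungs and other organs then excised and imaged ex vivo.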

In data set [4] the test system is MDA-MB-231. The data set can be described thus: Antitumor activity against human MDA-MB-231 cells xenografted in ip dosed BALB/c nu mouse assessed as down regulation of H3K79me2 expression in tumor tissue administered thrice per week for 38 days measured 1 week post last dose by Western blot analysis. Type of data set: functional, organism-based. The following applies: dose 5-15 mg/kg, time 45.0 day. In a few lines: (§2)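 Frozen tumor portions from the orthotopic MDA-MB-231 nude mouse study homogenized in complete lysis buffer; protein by Bradford assay. Western blotting for H3K79me2, E-cadherin and vimentin, β-actin internal control, band intensities semi-quantified; three separate experiments.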
(A xenograft is tissue or cells of one species grown in another, often human tumour cells in immunodeficient mice.)

Data set [5] has as its system MDA-MB-231. Put plainly: Antimetastatic activity against human MDA-MB-231 cells xenografted in ip dosed BALB/c nu mouse assessed as down regulation of vimentin expression in tumor tissue administered thrice per week for 38 days measured 1 week post last dose by Western blot analysis. The following applies: dose 5-15 mg/kg, time 45.0 day. In kind it is functional, organism-based. The method in brief: as §2

The next data set deals with MCF-10A. Put plainly: Cytotoxicity against human MCF-10A cells assessed as reduction in cell viability by SRB assay. In kind it is cell-based. In a few lines:
(§3)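 Cells seeded in 96-well plates and exposed to compounds for the stated times. Zero-day controls were incubated 30 min. Cells were fixed and stained with 0.4% SRB in 1% acetic acid, and bound dye was dissolved in 10 mM Tris (pH 10.0). A515 was read, and IC50 was calculated by non-linear regression.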
Background: The SRB assay estimates cell density from bound dye.

The test system of data set [6] is MDA-MB-231. The data set can be described thus: Down regulation of CDH2 mRNA expression in human MDA-MB-231 cells at 50 to 200 nM measured after 24 hrs by RT-PCR analysis. In kind it is functional, cell-based. Conditions: dose 50-200 nM.
Data set [7] concerns MDA-MB-231. Put plainly: Antimetastatic activity against human MDA-MB-231 cells xenografted in BALB/c nu mouse assessed as down regulation of vimentin expression in tumor tissue at 5 to 15 mg/kg, ip administered thrice per week for 38 days measured 1 week post last dose by H and E staining based immunohistochemical analysis. Conditions: dose 5-15 mg/kg, time 45.0 day. In kind it is functional, organism-based. The method in brief: (§4)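 Tumors and lungs from orthotopic MDA-MB-231/Luc nude mice (ip dosing three times weekly, 38 days) fixed in 4% PFA, paraffin-embedded, sectioned, antigen-retrieved. Lungs H&E-stained for metastatic cells; tumor sections immunostained for Ki67, H3K79me2, E-cadherin, vimentin with HRP detection, hematoxylin counterstain, imaged at 200×.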

Data set [8] in a line: Selectivity ratio of IC50 for human MCF-10A cells to IC50 for human SK-HEP1 cells. In a few lines:
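Cytotoxicity by SRB assay: cells seeded in 96-well plates and treated with compounds; fixed, stained with 0.4% SRB in 1% acetic acid, dye dissolved in 10 mM Tris (pH 10.0), absorbance read at 515 nm. IC50 by non-linear regression, means of at least three experiments; ratio of MCF10A IC50 to cancer-line IC50.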

Data set [9] has as its system MDA-MB-231. Put plainly: Antimetastatic activity against human MDA-MB-231 cells xenografted in ip dosed BALB/c nu mouse assessed as up regulation of E-cadherin expression in tumor tissue administered thrice per week for 38 days measured 1 week post last dose by Western blot analysis. Type of data set: functional, organism-based. Conditions: dose 5-15 mg/kg, time 45.0 day. In a few lines:
as §2

Data set [10] concerns MDA-MB-231. Put plainly: Down regulation of VIM expression in human MDA-MB-231 cells at 50 to 200 nM measured after 48 hrs by Western blot analysis. Type of data set: functional, cell-based. Conditions: dose 50-200 nM. In a few lines:
(§5)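 MDA-MB-231 cells exposed to compound for 48 h; lysates in 2× SDS sample buffer with orthovanadate and NaF, protein by BCA. 5–20 μg resolved on 8–15% SDS-PAGE, PVDF, BSA block, probed for E-cadherin, N-cadherin, ZEB1, vimentin; ECL detection, β-actin internal control, band densitometry. Mean ± SD (n = 3), three experiments.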

Data set [11] can be described thus: Toxicity in human MDA-MB-231 cells xenografted BALB/c nu mouse assessed as change in body weight at 5 to 15 mg/kg, ip administered thrice per week for 38 days measured once per week during compound dosing. Type of data set: organism-based. The following applies: in vivo, 912 h, dose 5-15 mg/kg, time 38 day. The method in brief:
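Female BALB/c-nu mice, 5–6 weeks old, received 1 × 10⁷ luciferase-expressing MDA-MB-231 cells in 50:50 DMEM/Matrigel into the fourth fat pad. At day 10, mice were randomized into groups of six. Dosing was i.p. three times weekly for 38 days, in vehicle EtOH/Cremophor/saline 5:5:90. Body weight was recorded weekly, and toxicity was judged by lethality and weight loss.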

Data set [12] concerns MDA-MB-231. The data set can be described thus: Antimetastatic activity against human MDA-MB-231 cells xenografted in BALB/c nu mouse assessed as up regulation of E-cadherin expression in tumor tissue at 5 to 15 mg/kg, ip administered thrice per week for 38 days measured 1 week post last dose by H and E staining based immunohistochemical analysis. Type of data set: functional, organism-based. The following applies: dose 5-15 mg/kg, time 45.0 day. In a few lines:
as §4

Data set [13] is described as follows: Selectivity ratio of IC50 for human MCF-10A cells to IC50 for human HCT-116 cells. Type of data set: toxicity. The following applies: MCF-10A cells versus HCT-116 cells, read-out: Ratio IC50.
For data set [14], the system named is MDA-MB-231. The data set can be described thus: Down regulation of ZEB1 expression in human MDA-MB-231 cells at 50 to 200 nM measured after 48 hrs by Western blot analysis. In kind it is functional, cell-based. Conditions: dose 50-200 nM. In a few lines:
as §5

In data set [15] the test system is MDA-MB-231. The data set can be described thus: Antimetastatic activity against human MDA-MB-231 cells xenografted in BALB/c nu mouse assessed as reduction in luciferase signal in tumor site at 5 to 15 mg/kg, ip administered thrice per week for 38 days measured 1 week post last dose by luciferase based imaging analysis. In kind it is functional, organism-based. Conditions: dose 5-15 mg/kg, time 45.0 day. In a few lines: as §1

The next data set relates to SK-HEP1. Put plainly: Cytotoxicity against human SK-HEP1 cells assessed as reduction in cell viability by SRB assay. Type of data set: functional, cell-based. In a few lines:
as §3

Data set [16] is described as follows: Selectivity ratio of IC50 for human MCF-10A cells to IC50 for human MDA-MB-231 cells. Type of data set: toxicity. Conditions: MCF-10A cells versus MDA-MB-231 cells, read-out: Ratio IC50.
The subject of another data set is A549. The data set can be described thus: Cytotoxicity against human A549 cells assessed as reduction in cell viability by SRB assay. In kind it is functional, cell-based. In a few lines:
as §3

The source made the active and inactive calls. The calls are words filed in the database; no cut-off is given here.

Sequence of Histone-lysine N-methyltransferase, H3 lysine-79 specific (Homo sapiens) (Q8TEK3 whole entry, looked up, the tested form may be a part): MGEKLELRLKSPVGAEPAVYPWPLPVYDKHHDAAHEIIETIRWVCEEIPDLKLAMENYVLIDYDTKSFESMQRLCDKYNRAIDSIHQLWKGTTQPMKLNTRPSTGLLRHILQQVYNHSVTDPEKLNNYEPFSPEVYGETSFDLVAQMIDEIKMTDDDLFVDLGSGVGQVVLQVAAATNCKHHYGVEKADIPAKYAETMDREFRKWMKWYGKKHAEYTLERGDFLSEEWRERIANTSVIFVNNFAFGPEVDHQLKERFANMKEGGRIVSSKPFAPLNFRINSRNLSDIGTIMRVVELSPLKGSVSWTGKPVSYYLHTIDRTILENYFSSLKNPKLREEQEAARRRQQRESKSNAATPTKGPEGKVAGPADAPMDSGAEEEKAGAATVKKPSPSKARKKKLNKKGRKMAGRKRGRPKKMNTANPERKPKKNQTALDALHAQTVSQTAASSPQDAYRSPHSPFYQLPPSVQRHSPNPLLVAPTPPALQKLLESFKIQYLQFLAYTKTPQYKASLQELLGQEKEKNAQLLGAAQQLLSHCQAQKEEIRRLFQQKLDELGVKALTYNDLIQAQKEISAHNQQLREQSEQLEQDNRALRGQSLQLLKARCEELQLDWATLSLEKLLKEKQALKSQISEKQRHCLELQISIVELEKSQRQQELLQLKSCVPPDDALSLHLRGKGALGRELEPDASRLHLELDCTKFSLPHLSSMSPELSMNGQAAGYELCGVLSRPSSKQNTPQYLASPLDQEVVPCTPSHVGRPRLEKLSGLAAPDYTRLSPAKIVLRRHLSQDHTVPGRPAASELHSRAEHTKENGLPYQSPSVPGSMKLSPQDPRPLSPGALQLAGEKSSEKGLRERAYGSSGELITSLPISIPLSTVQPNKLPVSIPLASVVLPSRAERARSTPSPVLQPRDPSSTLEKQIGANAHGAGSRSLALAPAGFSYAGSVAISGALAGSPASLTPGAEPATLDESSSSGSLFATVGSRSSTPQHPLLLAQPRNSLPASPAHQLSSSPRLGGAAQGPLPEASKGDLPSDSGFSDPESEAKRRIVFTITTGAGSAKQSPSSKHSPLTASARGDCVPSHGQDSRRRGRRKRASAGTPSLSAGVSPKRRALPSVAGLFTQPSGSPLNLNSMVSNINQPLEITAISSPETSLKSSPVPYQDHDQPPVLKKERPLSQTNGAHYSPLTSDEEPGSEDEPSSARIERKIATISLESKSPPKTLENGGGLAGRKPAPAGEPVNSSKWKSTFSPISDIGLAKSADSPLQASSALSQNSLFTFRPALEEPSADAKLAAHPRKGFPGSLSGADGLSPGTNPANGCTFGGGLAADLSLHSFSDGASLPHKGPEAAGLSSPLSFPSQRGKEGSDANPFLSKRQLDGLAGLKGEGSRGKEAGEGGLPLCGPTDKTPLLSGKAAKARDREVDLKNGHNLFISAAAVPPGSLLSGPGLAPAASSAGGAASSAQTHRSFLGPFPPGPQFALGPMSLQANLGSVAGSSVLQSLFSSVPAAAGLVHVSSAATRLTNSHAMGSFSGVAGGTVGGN

Consider `O=C(NCC[Se][Se]CCNC(=O)/C(Cc1ccccc1)=N/O)/C(Cc1ccccc1)=N/O`, for which the inhibition in vivo at 5 mg/kg in the data set on MDA-MB-231 [1] was found to be 45.5%. Moreover, in data set [2], the inhibition entry was “Active”. Moreover, the result in the data set on MDA-MB-231 [3], with MDA-MB-231 [6], in the data set with MDA-MB-231 [7], with MDA-MB-231 [10], in the data set with MDA-MB-231 [12] and in the data set with MDA-MB-231 [14] was Active. Further, the result with MDA-MB-231 [15] was Active. For the same molecule, the Activity entry is “Dose-dependent effect” with MDA-MB-231 [4], “Dose-dependent effect” in the data set on MDA-MB-231 [5], “Dose-dependent effect” with MDA-MB-231 [9] and “Non-Toxic” in data set [11]. Further, the IC50 in the data set with MCF-10A came out at 18100 nM; in the data set with SK-HEP1, 120 nM; in the data set on A549 it was 80 nM. Further, the “Ratio IC50” value in [8] is greater than 100. Besides, the selectivity ratio in data set [13] and in [16] was greater than 100 in each case.

The record behind these values is ChEMBL document CHEMBL4706701, “Synthesis and biological activity of selenopsammaplin A and its analogues as antitumor agents with DOT1L inhibitory activity” (Bioorg Med Chem, 2021).
